Assay results pooled from the literature.
Compare with care: the assays were run in different laboratories. pEC50, pIC50, pKd, pKi: −log10 of the molar value.
ADRA2A: Alpha-2A adrenergic receptor (ADRA2A, Homo sapiens, UniProt P08913)
PLG trypsin-like site: Plasminogen, trypsin-like site (PLG, Homo sapiens, UniProt P00747)
OPRD1: Delta-type opioid receptor (OPRD1, Homo sapiens, UniProt P41143)

SMILES | target | test | conditions | quantity | result
CS(=O)(=O)c1cccc(OCCCC(=O)N[C@H]2C[C@@H]3C[C@@H]3C2=O)c1 (relative stereo) | Transcriptional activator protein LasR (lasR, Pseudomonas aeruginosa, UniProt P25084, Y93F) | reporter gene, agonist | – | pEC50 | 6.30
Cc1cc(O)cc(C)c1C[C@H](N)C(=O)N[C@H](C)C(=O)NCC(=O)N[C@@H](Cc1ccc(Cl)cc1)C(=O)N(C)CCC[C@@]1(c2ccc(F)cc2)OCc2cc(C#N)ccc21 | ADRA2A | ligand displacement, radioligand | – | pKi | 5.33
CC(C)(C)[C@H](NC(=O)[C@H](CCCNC(=N)N)NC(=O)Cc1ccc(CN)cc1)C(=O)N[C@@H](CCONC(=N)N)C(=O)NCc1ccc(C(=N)N)cc1 | PLG trypsin-like site | enzyme activity, inhibitor | pH 8 | pKi | 5.48
CCC[C@H](CNC)NC[C@@H](CCC)NCCC1CC2CCC1C2 (some centres unmarked) | OPRD1 | cell-free assay | – | pIC50 | < 5.00
O=C(NCc1ccncc1)Nc1ccc(S(=O)(=O)N2CC3CCC(C2)O3)cc1 | Nicotinamide phosphoribosyltransferase (NAMPT, Homo sapiens, UniProt P43490) | ligand displacement, FP | – | pKd | 5.22 to 5.70
CNC[C@@H](Cc1ccc(O)cc1)N1CCN(CC2CCCCCC2)[C@@H](C(C)C)C1 | OPRD1 | cell-free assay | – | pIC50 | < 5.00
Cc1cn([C@@H]2CC[C@H](OC(C(=O)O)C(=O)O)C2)c(=O)[nH]c1=O | Gag-Pol polyprotein, reverse transcriptase (gag-pol, Human immunodeficiency virus 1, UniProt P03366) | enzyme activity, inhibitor | – | pKi | 5.18
Cn1cc(-c2cccc(N3CCc4c(sc5c4CC(C)(C)C5)C3=O)c2CO)cc(Nc2ccncn2)c1=O | Receptor tyrosine-protein kinase erbB-2 (ERBB2, Homo sapiens, UniProt P04626) | enzyme activity, inhibitor, FRET | – | pKi | 5.76
On1c(=S)ccc2ccccc21 | Carbonic anhydrase 2 (CA2, Homo sapiens, UniProt P00918) | enzyme activity, inhibitor, absorbance | pH 8 | pKi | 3.14
CCOC(=O)c1cncn1[C@@H](C)c1ccc(C2(C(F)(F)F)N=N2)cc1 | 5-hydroxytryptamine receptor 3A (HTR3A, Homo sapiens, UniProt P46098) | ion current, two-electrode voltage clamp | oocytes | pIC50 | 5.05
CCCC[C@H](CNCc1ccccc1)N1CCN(CC2CCCCCC2)[C@H](Cc2ccc(O)cc2)C1 | OPRD1 | cell-free assay | – | pIC50 | < 5.00
CC(=O)Nc1ccc(O)cc1 | NAD(P)H dehydrogenase [quinone] 1 (NQO1, Homo sapiens, UniProt P15559) | enzyme activity, inhibitor, absorbance | – | pKi | < 3.00
CC(C)(C)[C@H](NC(=O)[C@H](CCONC(=N)N)NC(=O)Cc1ccc(CN)cc1)C(=O)N[C@@H](CCONC(=N)N)C(=O)NCc1ccc(C(=N)N)cc1 | PLG trypsin-like site | enzyme activity, inhibitor | pH 8 | pKi | 4.72
C[C@H](N)Cn1ncc2ccc3c(c21)CCCO3 | ADRA2A | ligand displacement, radioligand | – | pKi | 5.20
CC(C)(C)[C@H](NC(=O)[C@H](CCONC(=N)N)NC(=O)Cc1ccc(CN)cc1)C(=O)N[C@@H](CCCCN)C(=O)NCc1ccc(C(=N)N)cc1 | PLG trypsin-like site | enzyme activity, inhibitor | pH 8 | pKi | 4.68
CCC[C@H](CNC)NC[C@@H](CCC)NCC1CCCCCC1 | OPRD1 | cell-free assay | – | pIC50 | < 5.00
O=C(CCCOc1cccc(Br)c1)N[C@H]1C[C@@H]2C[C@@H]2C1=O (relative stereo) | Transcriptional activator protein LasR (lasR, Pseudomonas aeruginosa, UniProt P25084, R61A) | reporter gene, agonist | – | pEC50 | 6.89
